Measurements reported in PubChem BioAssay AID504831 (Southern Research Specialized Biocontainment Screening …, 2011).

These compounds were tested on Bladder 5637 cells viability, CellTiter-Glo, 72 h (assay: viability of human bladder carcinoma cells – cell-based, set 3, cytotoxicity control for bacterial capsule biogenesis inhibitors, dose response (AID 504831)).
Outline: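 Material: human bladder carcinoma 5637 cell line; dosing: 8 doses, 2.3–300 µM; timing: 72 h compound exposure of cells; technique: CellTiter-Glo luminescence; measure: CC50 from dose-response fit, viability versus mean cell-only control; control set: Hyamine positive control, untreated cell control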

O=C(O)c1sc(-c2ccccc2)cc1NC(=O)C1CCCC1 and O=C(O)c1sc(-c2ccccc2)cc1NC(=O)C1CCCCC1 are within 1.5-fold of each other in CC50: 169 µM for the first, 115 µM for the second.

O=C(Nc1cc(-c2ccccc2)sc1C(=O)O)c1cccc(F)c1 and O=C(Nc1cc(-c2ccccc2)sc1C(=O)O)c1cccc(Cl)c1 are within 1.5-fold of each other in CC50: 76.9 µM for the first, 52.6 µM for the second.

O=C(Nc1cc(-c2ccccc2)sc1C(=O)O)c1ccc(Cl)s1 and Cc1ccc(C(=O)Nc2cc(-c3ccccc3)sc2C(=O)O)s1 are within 1.5-fold of each other in CC50: 71.5 µM for the first, 63.6 µM for the second.

First: O=C(Nc1cc(-c2ccccc2)sc1C(=O)O)c1ccc(Br)o1
Second: O=C(Nc1cc(-c2ccccc2)sc1C(=O)O)c1cc2ccccc2o1
The CC50 of the first is 1.6-fold lower: 104 µM for the first, 167 µM for the second.

First: O=C(Nc1cc(-c2ccccc2)sc1C(=O)O)c1cccs1
Second: Cc1c(C(=O)Nc2cc(-c3ccccc3)sc2C(=O)O)oc2ccccc12
The CC50 of the first is 1.8-fold higher: 89.3 µM for the first, 48.7 µM for the second.

Compared with COC(=O)c1sc(-c2ccccc2)cc1NC(=O)c1c(F)cccc1F, Cc1onc(-c2ccccc2)c1C(=O)Nc1cc(-c2ccccc2)sc1C(=O)O is 5.1-fold higher in CC50: 10.4 µM for the first, 52.6 µM for the second.

First: O=C(Nc1cc(-c2ccccc2)sc1C(=O)O)c1cc(Cl)c2c(c1)OCCO2
Second: O=C(Nc1cc(-c2ccccc2)sc1C(=O)O)c1ccc2c(c1)OCCO2
The CC50 of the first is 2.9-fold higher: 242 µM for the first, 82.1 µM for the second.

CCOc1ccc(-c2cc(NC(=O)c3ccc(OC)c(OC)c3)c(C(=O)O)s2)cc1 and CCOc1ccc(-c2cc(NC(=O)c3cccc(Cl)c3)c(C(=O)O)s2)cc1 are within 1.5-fold of each other in CC50: 82.8 µM for the first, 83.9 µM for the second.
